According to ChEMBL document CHEMBL5370575, “Probing the Cytotoxic Signaling Induced by Eupenifeldin in Ovarian Cancer Models” (J Nat Prod, 2023):
Calls of active or inactive are those of the source. The calls are words filed in the database; no cut-off is given here.

Columns and labels:
[1] = system: OVCAR-3; test: Induction of ferroptosis in human OVCAR-3 cells at 0.001 to 10 uM in presence of ferrostatin-1 by CellTiterGlo assay; format: functional, cell-based; details: dose 0.001-10 µM
[2] = system: OVCAR-3; test: Cytotoxicity against human OVCAR-3 cells assessed as inhibition of cell growth for 72 hrs by CellTiter-Blue cell viability assay; format: functional, cell-based; details: OVCAR-3, 72 h
Method in brief: (§1)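 5000 cells seeded in triplicate, attached overnight, then exposed for 72 h to serial concentrations in DMSO vehicle (0.05%). Viability was read by fluorometric CellTiter-Blue. IC50 in nM comes from dose–response curves relative to DMSO control. Media: OVCAR3 in RPMI1640, OVCAR5/OVCAR8 in DMEM, hFT33 in DMEM-Ham's F12 50/50, all with 10% FBS. Data are mean ± SEM, three biological replicates.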

[3] = system: OVCAR-5; test: Cytotoxicity against human OVCAR-5 cells assessed as inhibition of cell growth for 72 hrs by CellTiter-Blue cell viability assay; format: functional, cell-based; details: OVCAR-5, 72 h; method in brief: as §1
[4] = system: OVCAR-8; test: Cytotoxicity against human OVCAR-8 cells assessed as inhibition of cell growth for 72 hrs by CellTiter-Blue cell viability assay; format: functional, cell-based; details: OVCAR-8, 72 h; method in brief: as §1
[5] = Cytotoxicity against human FT33 cells assessed as inhibition of cell growth for 72 hrs by CellTiter-Blue cell viability assay; format: toxicity, cell-based; method in brief: as §1
[6] = system: OVCAR-3; test: Cytostatic activity against human OVCAR-3 cells assessed as […] in colony formation at 10 nM incubated for 8 hrs measured after 2 weeks by crystal violet staining based analysis; format: functional, cell-based; details: time 344.0 hrs
Method in brief: (§2)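 Seeded at 200 cells per dish, attached overnight, exposed 8 h to 10 nM (DMSO vehicle 0.1%), then grown 15 days in untreated growth medium. Colonies fixed with 4% paraformaldehyde, stained with 0.05% crystal violet, counted and normalised to vehicle. Mean ± SEM, three biological replicates, one-way ANOVA with Dunnett's test.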

[7] = system: OVCAR-5; test: Cytostatic activity against human OVCAR-5 cells assessed as […] in colony formation at 10 nM incubated for 8 hrs measured after 2 weeks by crystal violet staining based analysis; format: functional, cell-based; details: time 344.0 hrs; method in brief: as §2
[8] = system: OVCAR-8; test: Cytostatic activity against human OVCAR-8 cells assessed as […] in colony formation at 10 nM incubated for 8 hrs measured after 2 weeks by crystal violet staining based analysis; format: functional, cell-based; details: time 344.0 hrs; method in brief: as §2

Structure (SMILES)	Activity [1]	IC50 [2] [nM]	IC50 [3] [nM]	IC50 [4] [nM]	IC50 at 72 h [5] [nM]	Activity [6]	Activity [7]	Activity [8]
CC(C)Oc1ccc(C(=O)Cn2ccnc2)cc1-n1c(CN2CCN(C(=O)COc3ccc(Cl)cc3)CC2)nc2ccccc2c1=O	inactive							
CC(=O)O[C@H]1C(=O)[C@@]2(C)[C@H]([C@H](OC(=O)c3ccccc3)[C@]3(O)C[C@H](OC(=O)[C@H](O)[C@@H](NC(=O)c4ccccc4)c4ccccc4)C(C)=C1C3(C)C)[C@]1(OC(C)=O)CO[C@@H]1C[C@@H]2O [PACLITAXEL]		2.6	3.6	6.5	11	Active	Active	Active
